According to ChEMBL document CHEMBL4038327, “Inhibitory Kappa B Kinase α (IKKα) Inhibitors That Recapitulate Their Selectivity in Cells against Isoform-Related Biomarkers” (J Med Chem, 2017):
pIC50: −log10 of the molar value.

How the values were obtained:
[1] = target: T1, Inhibitor of nuclear factor kappa-B kinase subunit alpha (Homo sapiens) (UniProt O15111); experiment: (§1) Inhibition of IKKalpha in human U2OS cells assessed as decrease in FCS induced p100 phosphorylation at ser866/870 residues preincubated for 1 hr followed by FCS stimulation for 4 hrs by Western blot analysis; format: cell-based
T1 sequence (whole entry): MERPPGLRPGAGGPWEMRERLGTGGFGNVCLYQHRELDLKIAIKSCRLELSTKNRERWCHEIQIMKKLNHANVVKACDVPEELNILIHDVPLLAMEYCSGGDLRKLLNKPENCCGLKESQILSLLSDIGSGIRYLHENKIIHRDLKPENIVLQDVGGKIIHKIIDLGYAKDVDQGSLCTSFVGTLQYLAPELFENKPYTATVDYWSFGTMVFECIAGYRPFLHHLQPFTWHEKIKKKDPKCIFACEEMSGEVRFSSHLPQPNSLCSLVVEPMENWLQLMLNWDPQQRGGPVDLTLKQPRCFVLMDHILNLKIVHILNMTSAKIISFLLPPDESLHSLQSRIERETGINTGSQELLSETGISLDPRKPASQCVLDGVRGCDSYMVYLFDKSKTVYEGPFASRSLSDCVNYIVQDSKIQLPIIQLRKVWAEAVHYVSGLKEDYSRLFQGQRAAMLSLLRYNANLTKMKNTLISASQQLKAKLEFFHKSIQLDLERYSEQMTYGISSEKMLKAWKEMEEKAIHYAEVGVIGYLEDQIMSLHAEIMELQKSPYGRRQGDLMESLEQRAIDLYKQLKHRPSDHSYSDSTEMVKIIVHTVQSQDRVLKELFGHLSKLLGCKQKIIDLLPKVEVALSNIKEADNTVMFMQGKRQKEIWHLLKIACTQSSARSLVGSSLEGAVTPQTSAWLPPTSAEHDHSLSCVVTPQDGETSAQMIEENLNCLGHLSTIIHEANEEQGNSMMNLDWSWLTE
In short: (§2)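 U2OS cells were grown in McCoy's 5A medium at 37 °C under 5% CO2 and made quiescent by 24 h serum deprivation. They were then pretreated with compound before agonist stimulation in serum-free medium. Phospho-p100, IκBα levels and phospho-p65 (Ser536) were assessed by Western blot.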

[2] = target: T2, Inhibitor of nuclear factor kappa-B kinase subunit alpha (Homo sapiens, UniProt O15111); experiment: as §1; format: cell-based; in short: as §2
T2 sequence (O15111 whole entry): T1 sequence (whole entry)

[3] = target: T3, Inhibitor of nuclear factor kappa-B kinase subunit alpha (Mus musculus) (UniProt Q60680); experiment: Inhibition of IKKalpha in IKKbeta knockout mouse embryonic fibroblast cells harboring Adv.NF-kB.luc assessed as IL-1beta induced NF-kB transcriptional activation at 100 uM pretreated for 1 hr followed by IL-1beta stimulation for 6 hrs by luciferase reporter gene assay relative to control; parameters: scale not given: the % may be the effect or the level left
T3 sequence (whole entry): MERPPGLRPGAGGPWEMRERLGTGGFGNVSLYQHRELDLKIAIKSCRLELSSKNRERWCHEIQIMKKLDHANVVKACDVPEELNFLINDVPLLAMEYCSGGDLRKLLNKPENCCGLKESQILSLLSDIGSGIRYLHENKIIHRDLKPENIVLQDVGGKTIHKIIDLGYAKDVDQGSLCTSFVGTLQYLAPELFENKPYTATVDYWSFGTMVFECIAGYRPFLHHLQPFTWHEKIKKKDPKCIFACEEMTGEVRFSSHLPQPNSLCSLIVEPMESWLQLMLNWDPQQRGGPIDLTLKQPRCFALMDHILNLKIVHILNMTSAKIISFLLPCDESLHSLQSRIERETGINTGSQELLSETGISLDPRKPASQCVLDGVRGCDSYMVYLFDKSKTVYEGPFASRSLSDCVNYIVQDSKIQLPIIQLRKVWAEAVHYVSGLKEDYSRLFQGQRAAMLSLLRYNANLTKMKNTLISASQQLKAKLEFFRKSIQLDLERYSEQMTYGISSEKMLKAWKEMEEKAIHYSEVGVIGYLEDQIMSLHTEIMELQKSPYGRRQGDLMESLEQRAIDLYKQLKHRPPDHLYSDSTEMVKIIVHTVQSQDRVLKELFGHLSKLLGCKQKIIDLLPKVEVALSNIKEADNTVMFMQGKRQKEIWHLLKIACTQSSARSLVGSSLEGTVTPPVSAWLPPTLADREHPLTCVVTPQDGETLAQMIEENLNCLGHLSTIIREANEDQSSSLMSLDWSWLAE
In short: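 IKKβ knockout MEFs infected with Adv.NF-kB.luc (up to 300 pfu/cell, 24 h, 10% DMEM), replated and serum-starved 24 h. Pretreated 1 h with compound, then IL-1β (10 ng/mL) for 6 h. Lysis buffer contained 0.2 mM luciferin, and luminescence was read as RLU. Results are expressed as % of IL-1β + DMSO stimulation.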

[4] = target: T4, Aurora kinase A (Homo sapiens) (UniProt O14965); experiment: Inhibition of N-terminal His6 tagged recombinant human full length Aurora A expressed in Sf21 cells at 10 uM relative to control
T4 sequence (whole entry): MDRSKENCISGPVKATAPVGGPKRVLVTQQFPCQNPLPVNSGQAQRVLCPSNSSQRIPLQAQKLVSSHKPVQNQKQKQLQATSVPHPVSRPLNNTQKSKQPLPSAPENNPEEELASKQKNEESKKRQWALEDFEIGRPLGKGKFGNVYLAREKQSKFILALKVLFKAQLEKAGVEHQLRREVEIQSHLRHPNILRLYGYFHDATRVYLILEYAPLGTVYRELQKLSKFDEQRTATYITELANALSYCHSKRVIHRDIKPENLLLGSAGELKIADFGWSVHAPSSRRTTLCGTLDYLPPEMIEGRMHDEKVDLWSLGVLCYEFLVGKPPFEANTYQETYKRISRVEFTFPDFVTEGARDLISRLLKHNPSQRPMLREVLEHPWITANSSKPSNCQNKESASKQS
In short: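 Outsourced commercial kinase panel run at a single concentration, with duplicate assay points.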

inhibition [1]: Dose-dependent effect
pIC50 [2]: 5.06 to 5.24
Activity [3]: -40.9%
inhibition [4]: > 80%
SMILES: N#Cc1c[nH]c2nc(N)nc(-c3ccc(S(N)(=O)=O)cc3)c12
